For 28 compounds, IC50 and Inhibition results are on record in ChEMBL document CHEMBL1126926, “Nonprostanoid prostacyclin mimetics. 5. Structure-activity relationships associated with [3-[4-(4,5-diphenyl-2-oxazolyl)-5- oxazolyl]phenoxy]acetic acid” (J Med Chem, 1993).

For assay [1], the species on record is Homo sapiens. The experiment in a line: (§1) In vitro inhibition of 5.86 uM ADP-induced human platelet aggregation in platelet rich plasma (PRP). The format is functional. A digest of the protocol:
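Human blood drawn into 1/10 volume 3.8% sodium citrate and spun 10 min at 140g to give platelet-rich plasma. Compound in DMSO added to PRP 3 min before 5.86 μM ADP. Aggregation read by Born turbidimetric aggregometry (Mustard modification) against vehicle controls over various concentrations. IC50 taken from dose-response curves, single determinations or mean of duplicates.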

The species named for assay [2] is Homo sapiens. The assay is described as §1. The format is functional. The source holds these as a separate data set.
Assay [3] is filed under the species Homo sapiens. Nature of the assay: Inhibitory concentration for displacing [3H]iloprost from human platelet membrane at 5.4 nM at 37 degree C.
For assay [4], the species on record is Homo sapiens. Nature of the assay: Compound tested for percent inhibition against 5.86 uM ADP-induced human platelet aggregation in platelet rich plasma (PRP). The class given is functional. A digest of the protocol:
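Citrated human PRP (blood spun 10 min at 140g) preincubated 3 min with compound in DMSO, then challenged with 5.86 μM ADP. Born aggregometry (Mustard modification), compared with vehicle controls. Value is percent inhibition at a single stated concentration, from a single experiment or mean of duplicates.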

Broadly, the IC50 is the midpoint of a concentration-inhibition curve. A high value points to lower potency. A word on the Inhibition: it is the change of the read-out against control, counted positive when it falls. Low readings indicate a response near the control, high ones a response far below the control.

A value given as a limit tells only on which side of the number the result lay.

In turn, `O=C(O)COc1cccc(-c2ocnc2-c2nc(-c3ccsc3)c(-c3ccsc3)o2)c1` returned an IC50 in the assay filed under Homo sapiens [1] of 450 nM.
For the compound `Cn1ncc(-c2nc(-c3ccccc3)c(-c3ccccc3)o2)c1-c1cccc(OCC(=O)O)c1`, the IC50 in the assay listed under Homo sapiens [2] was 1060 nM; in the assay filed under Homo sapiens [3], 337 nM.
Regarding `O=C(O)CCCCCc1ocnc1-c1nc(-c2ccccc2)c(-c2ccccc2)o1`, the IC50 in the assay filed under Homo sapiens [1] came out at 7200 nM.
In the assay filed under Homo sapiens [1], `N#CCOc1cccc(-c2ocnc2-c2nc(-c3ccccc3)c(-c3ccccc3)o2)c1` displayed an IC50 greater than 76000 nM. Also, in the assay listed under Homo sapiens [4], the Inhibition is listed as 14%.
For `O=C(O)CCCc1ocnc1-c1nc(-c2ccccc2)c(-c2ccccc2)o1`, in the assay listed under Homo sapiens [1], the IC50 was greater than 80000 nM. The Inhibition in the assay filed under Homo sapiens [4] was 44%.
Turning to `O=C(O)COc1cccc(-c2oc(-c3ccccc3)nc2-c2nc(-c3ccccc3)c(-c3ccccc3)o2)c1`, in the assay listed under Homo sapiens [1], the IC50 is greater than 60000 nM. The Inhibition in the assay listed under Homo sapiens [4] was found to be 36%.
Consider `O=C(O)COc1cccc(-c2ncoc2-c2nc(-c3ccccc3)c(-c3ccccc3)o2)c1`, for which 160 nM corresponded to half-maximal inhibition in the assay listed under Homo sapiens [1] (IC50).
`O=C(O)COc1cccc(-c2ccccc2-c2nc(-c3ccccc3)c(-c3ccccc3)o2)c1` showed a half-maximal inhibitory concentration (IC50) in the assay filed under Homo sapiens [1] of 11100 nM.
Compound `O=C(O)COc1cccc(-c2ocnc2-c2nc(-c3ccccc3)c(-c3ccccc3)[nH]2)c1` registered an IC50 in the assay filed under Homo sapiens [1] of 30 nM.
Regarding `O=C(O)COc1cccc(-c2ocnc2-c2nnc(-c3ccccc3)n2-c2ccccc2)c1`, the IC50 in the assay listed under Homo sapiens [1] was greater than 70000 nM.
In turn, `c1ccc(-c2nc(-c3ncoc3-c3cccc(OCc4nn[nH]n4)c3)oc2-c2ccccc2)cc1` registered an IC50 in the assay listed under Homo sapiens [1] of 130 nM.
Regarding `O=C(O)CCCCc1ocnc1-c1nc(-c2ccccc2)c(-c2ccccc2)o1`, the concentration for half-maximal inhibition (IC50) in the assay listed under Homo sapiens [1] was determined as 15900 nM.
`O=C(O)COc1ccc(-c2ocnc2-c2nc(-c3ccccc3)c(-c3ccccc3)o2)cc1` returned an IC50 in the assay filed under Homo sapiens [1] greater than 73000 nM. The same compound yielded an Inhibition in the assay listed under Homo sapiens [4] of 44%.
`O=C(O)COc1cccc(/C=C\c2nc(-c3ccccc3)c(-c3ccccc3)o2)c1` returned an IC50 in the assay listed under Homo sapiens [3] of 6 nM.
For the compound `O=C(O)COc1cccc(-c2ocnc2-c2nc(-c3ccccc3)c(-c3ccccc3)o2)c1`, the results for the IC50 in the assay filed under Homo sapiens [2] and in the assay filed under Homo sapiens [3] were 27 nM and 5.4 nM, respectively.
Compound `CC#CCC(C)[C@H](O)/C=C/[C@@H]1[C@H]2C/C(=C/CCCC(=O)O)C[C@H]2C[C@H]1O` (some centres not stated) [ILOPROST] yielded a 50% inhibitory concentration (IC50) in the assay filed under Homo sapiens [3] of 47.7 nM.
In the assay listed under Homo sapiens [1], `O=C(O)CCCCCCCCc1nc(-c2ccccc2)c(-c2ccccc2)o1` returned an IC50 of 2500 nM.
In turn, `O=C(O)CCCCCCc1ocnc1-c1nc(-c2ccccc2)c(-c2ccccc2)o1` yielded an IC50 in the assay listed under Homo sapiens [1] of 420 nM.
`O=C(O)CCCOc1ccccc1-c1nc(-c2ccccc2)c(-c2ccccc2)o1` gave an IC50 in the assay filed under Homo sapiens [1] greater than 75000 nM.
`Cn1cc(-c2nc(-c3ccccc3)c(-c3ccccc3)o2)c(-c2cccc(OCC(=O)O)c2)n1`: the IC50 amounted to 650 nM in the assay filed under Homo sapiens [2] and 302 nM in the assay filed under Homo sapiens [3].
Regarding `O=C(O)COc1cccc(-c2ocnc2-c2nc(-c3ccccc3)c(-c3ccccc3)s2)c1`, in the assay listed under Homo sapiens [1], the IC50 turned out to be 150 nM.
For the compound `O=C(O)COc1cccc(-c2[nH]ncc2-c2nc(-c3ccccc3)c(-c3ccccc3)o2)c1`, the IC50 in the assay filed under Homo sapiens [2] was 180 nM.
Compound `Cc1ccc(-c2nc(-c3ncoc3-c3cccc(OCC(=O)O)c3)oc2-c2ccc(C)cc2)cc1` came in with an IC50 in the assay filed under Homo sapiens [1] of 100 nM.
With `O=C(O)CCCCCCCc1ocnc1-c1nc(-c2ccccc2)c(-c2ccccc2)o1`, it took 11600 nM to reach half-maximal inhibition in the assay listed under Homo sapiens [1] (IC50).
For the compound `Cc1nc(-c2nc(-c3ccccc3)c(-c3ccccc3)o2)c(-c2cccc(OCC(=O)O)c2)o1`, the concentration for half-maximal inhibition (IC50) was 50 nM in the assay listed under Homo sapiens [2] and 36.6 nM in the assay listed under Homo sapiens [3].
`O=C(O)CCCCOc1ccccc1-c1nc(-c2ccccc2)c(-c2ccccc2)o1`: in the assay filed under Homo sapiens [1], the IC50 was greater than 75000 nM.
The compound `CCCCC[C@H](O)/C=C/[C@@H]1[C@H]2C/C(=C/CCCC(=O)O)O[C@H]2C[C@H]1O` [EPOPROSTENOL] came in with an IC50 in the assay listed under Homo sapiens [1] of 8 nM.
As to `O=C(O)COc1cccc(-c2ocnc2-c2onc(-c3ccccc3)c2-c2ccccc2)c1`, the IC50 in the assay listed under Homo sapiens [1] was greater than 72000 nM. In the assay listed under Homo sapiens [4], this compound came in with an Inhibition of 36%.
